Consider 14 molecules from ChEMBL document CHEMBL2434837, “Anticancer evaluation of some newly synthesized N-nicotinonitrile derivative” (Eur J Med Chem, 2013).

Experiment [1] concerns HepG2. The experiment can be described thus: Inhibition of uPA protein expression in human HepG2 cells at 0.1 time compound IC50 after 48 hrs by ELISA. Type of experiment: functional. The procedure, abridged: (§1)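 Cells exposed 48 h to compound. Culture medium collected and spun at 2000 xg for 10 min to remove debris. Sandwich ELISA for human uPA: sample 2 h, biotinylated anti-uPA 1 h at 25 °C, streptavidin-peroxidase 30 min, chromogen, then stop solution, absorbance read at 450 nm. uPA level expressed as percent change relative to DMSO-treated control cells.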

For experiment [2], the system named is HepG2. The experiment can be described thus: Cytotoxicity against human HepG2 cells after 48 hrs by SRB assay. Type of experiment: functional, cell-based. In outline: (§2)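 Cells from ATCC, kept in DMEM with 10% heat-inactivated fetal calf serum, penicillin and streptomycin at 37 °C, 5% CO2. Seeded at 10^4 cells/well and left 24 h to attach. Compounds in DMSO (1 mg/ml stock) added at several concentrations, triplicate wells per dose, 48 h exposure. Then fixed, stained 30 min with 0.4% SRB in 1% acetic acid, and dye recovered in Tris-EDTA for absorbance. IC50 derived from surviving fraction versus concentration.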
(In SRB staining, fixed cells bind dye roughly in proportion to their protein.)

Experiment [3] has as its system A549. The experiment can be described thus: Inhibition of uPA protein expression in human A549 cells at 0.1 time compound IC50 after 48 hrs by ELISA. Type of experiment: functional. The procedure, abridged: as §1
(In general: In an ELISA, binding on a coated surface is turned into a signal by an enzyme label.)

Experiment [4] has as its system MCF7. The experiment can be described thus: Inhibition of uPA protein expression in human MCF7 cells at 0.1 time compound IC50 after 48 hrs by ELISA. The class given is functional. In outline: as §1
For experiment [5], the system named is MCF7. The experiment can be described thus: Cytotoxicity against human MCF7 cells after 48 hrs by SRB assay. The class given is functional, cell-based. In outline: as §2
The test system of experiment [6] is A549. Kind of experiment: Cytotoxicity against human A549 cells after 48 hrs by SRB assay. Type of experiment: functional, cell-based. In outline:
as §2

[7] abbreviates: Homo sapiens, HepG2, 48 h, read-out: IC50.
Where [8] appears, read: Homo sapiens, MCF7, 48 h, read-out: IC50.

Each structure is given as a SMILES string. ≈ marks a conversion by molar mass, not a printed value. Calls of active or inactive are those of the source. No cut-off for these calls is given here.

One may read the IC50 as the concentration that gives 50% inhibition.

`N#Cc1c(-c2ccc(Cl)cc2)cc(-c2ccc(Cl)cc2)n([C@@H]2O[C@H](CO)[C@@H](O)[C@H]2O)c1=O`: the “inhibition (INH)” value with HepG2 [1] was 56%; in the experiment on MCF7 [4], 60%. For the same molecule, the IC50 in the experiment with HepG2 [2] (setting [7]) was 6.9 µg/mL (≈ 14.6 µM); with MCF7 [5] (setting [8]) it was 5.7 µg/mL (≈ 12 µM); in the experiment on A549 [6] (a549), “Not Active”. Further, in the experiment with A549 [3], the inhibition entry is “inactive”.

Take `COc1cccc2c1C(=O)c1c(O)c3c(c(O)c1C2=O)C[C@@](O)(C(=O)CO)C[C@@H]3O[C@H]1C[C@H](N)[C@H](O)[C@H](C)O1` [DOXORUBICIN]: the “inhibition (INH)” value is recorded as 88% in the experiment on HepG2 [1], 82% with A549 [3] and 91% with MCF7 [4]. For the same molecule, the IC50 with HepG2 [2] (setting [7]) is 3.9 µg/mL (≈ 7.18 µM); in the experiment with A549 [6] (Homo sapiens, A549, 48 h, read-out: IC50) it was 4.11 µg/mL (≈ 7.56 µM).

`N#Cc1c(-c2ccc(Cl)cc2)cc(-c2ccc(Cl)cc2)n(CC(O)CCl)c1=O` (stereo not drawn): the “inhibition (INH)” value in the experiment on HepG2 [1] amounted to 67%; in the experiment with MCF7 [4], 82%. Moreover, the figures for the concentration for half-maximal inhibition (IC50) in the experiment with HepG2 [2] (setting [7]), with MCF7 [5] (setting [8]) and in the experiment on A549 [6] (a549) were 4.8 µg/mL (≈ 11.1 µM), 4.6 µg/mL (≈ 10.6 µM) and “Not Active”, respectively. Besides, the inhibition result in the experiment with A549 [3] is “inactive”.

As for `CCn1c(-c2ccc(Cl)cc2)cc(-c2ccc(Cl)cc2)c(C#N)c1=O`, the figures for the “inhibition (INH)” value with HepG2 [1] and in the experiment with MCF7 [4] were 2% and 3%, respectively. In addition, the figures for the IC50 in the experiment with HepG2 [2] (setting [7]), in the experiment on MCF7 [5] (setting [8]) and in the experiment with A549 [6] (a549) were 22.3 µg/mL (≈ 60.4 µM), 19.7 µg/mL (≈ 53.4 µM) and “Not Active”, respectively. Further, the inhibition result with A549 [3] was “inactive”.

`N#Cc1c(-c2ccc(Cl)cc2)cc(-c2ccc(Cl)cc2)n(C(=O)c2ccccc2)c1=O`: the “inhibition (INH)” value in the experiment on HepG2 [1] is recorded as 87%; with MCF7 [4], 90%. For the same molecule, the figures for the IC50 in the experiment with HepG2 [2] (setting [7]), in the experiment with MCF7 [5] (setting [8]) and in the experiment on A549 [6] (a549) were 3.75 µg/mL (≈ 8.42 µM), 2.6 µg/mL (≈ 5.84 µM) and “Not Active”, respectively. Moreover, the inhibition result in the experiment on A549 [3] was “inactive”.

Take `N#Cc1c(-c2ccc(Cl)cc2)cc(-c2ccc(Cl)cc2)n([C@@H]2O[C@H](CO)[C@@H](O)[C@H](O)[C@H]2O)c1=O`: the “inhibition (INH)” value in the experiment with HepG2 [1] amounted to 6%; with MCF7 [4], 9%. Moreover, the IC50 in the experiment with HepG2 [2] (setting [7]) was 16.1 µg/mL (≈ 32 µM); in the experiment on MCF7 [5] (setting [8]), 14.2 µg/mL (≈ 28.2 µM); with A549 [6] (a549) it was “Not Active”. Besides, the inhibition entry with A549 [3] was “inactive”.

Turning to `N#Cc1c(-c2ccc(Cl)cc2)cc(-c2ccc(Cl)cc2)n([C@@H]2O[C@H](COC(=O)c3ccccc3)[C@@H](OC(=O)c3ccccc3)[C@H]2OC(=O)c2ccccc2)c1=O`, the entries for the “inhibition (INH)” value with HepG2 [1] and in the experiment with MCF7 [4] were 60% and 66%, respectively. In addition, the IC50 with HepG2 [2] (setting [7]) was 8 µg/mL (≈ 10.2 µM); with MCF7 [5] (setting [8]) it was 5.9 µg/mL (≈ 7.51 µM); in the experiment on A549 [6] (a549), “Not Active”. The inhibition entry in the experiment with A549 [3] was “inactive”.

Consider `N#Cc1c(-c2ccc(Cl)cc2)cc(-c2ccc(Cl)cc2)n(Cc2ccccc2)c1=O`, for which the “inhibition (INH)” value was 83% in the experiment on HepG2 [1] and 86% in the experiment with MCF7 [4]. Moreover, the figures for the IC50 in the experiment with HepG2 [2] (setting [7]), in the experiment with MCF7 [5] (setting [8]) and in the experiment with A549 [6] (a549) were 4.2 µg/mL (≈ 9.74 µM), 3.65 µg/mL (≈ 8.46 µM) and “Not Active”, respectively. In addition, the inhibition result in the experiment with A549 [3] was “inactive”.

As to `N#Cc1c(-c2ccc(Cl)cc2)cc(-c2ccc(Cl)cc2)n(CC2CO2)c1=O` (stereo not drawn), the “inhibition (INH)” value in the experiment on HepG2 [1] came to 63%; with MCF7 [4] it was 77%. In addition, the IC50 in the experiment with HepG2 [2] (setting [7]) was 6.2 µg/mL (≈ 15.6 µM); in the experiment with MCF7 [5] (setting [8]) it was 5 µg/mL (≈ 12.6 µM); in the experiment on A549 [6] (a549) it was “Not Active”. The inhibition entry in the experiment on A549 [3] is “inactive”.

Turning to `C=CCn1c(-c2ccc(Cl)cc2)cc(-c2ccc(Cl)cc2)c(C#N)c1=O`, the “inhibition (INH)” value turned out to be 5% with HepG2 [1] and 3% in the experiment on MCF7 [4]. For the same molecule, the IC50 with HepG2 [2] (setting [7]) was 20 µg/mL (≈ 52.5 µM); in the experiment with MCF7 [5] (setting [8]) it was 19 µg/mL (≈ 49.8 µM); in the experiment with A549 [6] (a549), “Not Active”. Besides, in the experiment with A549 [3], the inhibition entry was “inactive”.

`N#CCn1c(-c2ccc(Cl)cc2)cc(-c2ccc(Cl)cc2)c(C#N)c1=O`: the inhibition result in the experiment on HepG2 [1], with A549 [3] and with MCF7 [4] was “inactive” throughout. Moreover, the IC50 entry in the experiment on HepG2 [2] (hepg2), in the experiment with MCF7 [5] (mcf7) and with A549 [6] (a549) was “Not Active” throughout.

Regarding `N#Cc1c(-c2ccc(Cl)cc2)cc(-c2ccc(Cl)cc2)[nH]c1=O`, the inhibition result in the experiment with HepG2 [1], in the experiment on A549 [3] and in the experiment on MCF7 [4] was “inactive” in each case. Also, the IC50 result with HepG2 [2] (hepg2), with MCF7 [5] (mcf7) and in the experiment on A549 [6] (a549) was “Not Active” each time.

For `C#CCn1c(-c2ccc(Cl)cc2)cc(-c2ccc(Cl)cc2)c(C#N)c1=O`, the “inhibition (INH)” value in the experiment with HepG2 [1] amounted to 5%; in the experiment on MCF7 [4], 7%. The IC50 was 18.3 µg/mL (≈ 48.3 µM) in the experiment with HepG2 [2] (setting [7]), 16.7 µg/mL (≈ 44 µM) with MCF7 [5] (setting [8]) and “Not Active” in the experiment with A549 [6] (a549). For the same molecule, the inhibition result with A549 [3] is “inactive”.

On to `CC(=O)OC[C@H]1O[C@@H](n2c(-c3ccc(Cl)cc3)cc(-c3ccc(Cl)cc3)c(C#N)c2=O)[C@H](OC(C)=O)[C@@H](OC(C)=O)[C@@H]1OC(C)=O`, for which the “inhibition (INH)” value with HepG2 [1] worked out at 48%; in the experiment with MCF7 [4], 54%. Also, the IC50 is 7.25 µg/mL (≈ 10.8 µM) with HepG2 [2] (setting [7]), 6.3 µg/mL (≈ 9.38 µM) in the experiment with MCF7 [5] (setting [8]) and “Not Active” in the experiment on A549 [6] (a549). In the experiment on A549 [3], the inhibition entry was “inactive”.
